Measurements: PMC3776227 (Biochemical Pharmacology, 2013)

Key:
α3β2 GABAA receptors [1] = biological target: T1, α3β2 GABAA receptors (Rattus norvegicus, UniProt P20236+P63138); test: IGABA modulation, two-microelectrode voltage clamp, Xenopus oocytes, α3β2; type: cell-based
Procedure, shortened: (§1)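 Rat GABAA subunit cRNAs were injected into stage V–VI Xenopus oocytes (10–50 nl, about 300–3000 pg/nl): α1β1 at 3:1, other αβ pairs at 1:1, and γ2S-containing receptors at α:β:γ 1:1:10. Oocytes were kept 24–48 h at 18 °C in ND96 with penicillin/streptomycin. Two-electrode voltage clamp was run at −70 mV in HEPES-buffered bath (pH 7,4).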

α5β2 GABAA receptors = α5β2 GABAA receptors (Rattus norvegicus, UniProt P19969+P63138); test: IGABA modulation, two-microelectrode voltage clamp, Xenopus oocytes, α5β2; type: cell-based
Procedure, shortened: as §1

α2β2 GABAA receptors = α2β2 GABAA receptors (Rattus norvegicus, UniProt P23576+P63138); test: IGABA modulation, two-microelectrode voltage clamp, Xenopus oocytes, α2β2; type: cell-based
Procedure, shortened: as §1

α3β2 GABAA receptors [2] = biological target: T1, α3β2 GABAA receptors; test: Shift of the GABA concentration-response curve by 100 μM compound; type: cell-based; details: enhancement not significant (p > 0.05)
α1β2 GABAA receptors = α1β2 GABAA receptors (Rattus norvegicus, UniProt P62813+P63138); test: IGABA modulation, two-microelectrode voltage clamp, Xenopus oocytes, α1β2; type: cell-based
Procedure, shortened: as §1

α1β2γ2S GABAA receptors = α1β2γ2S GABAA receptors (Rattus norvegicus, UniProt P62813+P63138); details: piperine data taken from the literature; cited from earlier work
C57BL/6N mice [3] = test: Seizure threshold, pentylentetrazole; type: in vivo; details: for Seizure threshold (PTZ dose): 30 min before PTZ, control 39.4 ± 2.8
α1β1 GABAA receptors = α1β1 GABAA receptors (Rattus norvegicus, UniProt P15431+P62813); test: IGABA modulation, two-microelectrode voltage clamp, Xenopus oocytes, α1β1; type: cell-based
Procedure, shortened: as §1

C57BL/6N mice [4] = test: Open Field Test; type: in vivo
Procedure, shortened: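 Male C57BL/6N mice (3–6 months) were dosed i.p. with test compound or vehicle (saline, 10% DMSO, 3% Tween 80, pH 7.4) 30 min before testing. Ambulation was tracked by infrared for 10 min in a 50 × 50 × 50 cm box at 150 lx, starting in the centre. Zones: border ≤8 cm from wall, centre 20 × 20 cm. ≥8 mice; ANOVA with Bonferroni.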

C57BL/6N mice [5] = test: Elevated Plus Maze Test; type: in vivo
Procedure, shortened: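 Test compound or vehicle (saline, 10% DMSO, 3% Tween 80, pH 7.4) was injected i.p. into male C57BL/6N mice (3–6 months) 30 min before a 5-min elevated plus maze trial. The maze stood 1 m high with 30 × 5 cm arms and 20 cm closed-arm walls, lit at 180 lx. Mice started in the centre facing an open arm; scoring was automated by video. ≥9 mice; ANOVA with Bonferroni.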

TRPV1 channels = TRPV1 channels (Rattus norvegicus, UniProt O35433); test: TRPV1 activation, two-microelectrode voltage clamp, Xenopus oocytes; type: cell-based
Procedure, shortened: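 Rat TRPV1 cRNA was injected into Xenopus oocytes, which were stored 24–48 h at 18 °C. Two-electrode voltage clamp was run at −60 mV. Test compound (3–300 μM) was applied by fast perfusion. Peak inward current was normalised to a preceding 300 μM control response to the parent test compound in the same cell. Hill fit; n = 3–10 cells.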

C57BL/6N mice [6] = test: Measurement of body temperature; type: in vivo; details: 3 h after injection, control 36.10 ± 0.10 °C
GABAA receptors = test: Direct activation of GABAA receptors in the absence of GABA; type: cell-based, rat; details: up to 300 μM, no GABA
α1β3 GABAA receptors = α1β3 GABAA receptors (Rattus norvegicus, UniProt P62813+P63079); test: IGABA modulation, two-microelectrode voltage clamp, Xenopus oocytes, α1β3; type: cell-based
Procedure, shortened: as §1

[7] = read-out: Maximum stimulation of IGABA at EC3–7

Sequence of α2β2 GABAA receptors (P23576 29-451): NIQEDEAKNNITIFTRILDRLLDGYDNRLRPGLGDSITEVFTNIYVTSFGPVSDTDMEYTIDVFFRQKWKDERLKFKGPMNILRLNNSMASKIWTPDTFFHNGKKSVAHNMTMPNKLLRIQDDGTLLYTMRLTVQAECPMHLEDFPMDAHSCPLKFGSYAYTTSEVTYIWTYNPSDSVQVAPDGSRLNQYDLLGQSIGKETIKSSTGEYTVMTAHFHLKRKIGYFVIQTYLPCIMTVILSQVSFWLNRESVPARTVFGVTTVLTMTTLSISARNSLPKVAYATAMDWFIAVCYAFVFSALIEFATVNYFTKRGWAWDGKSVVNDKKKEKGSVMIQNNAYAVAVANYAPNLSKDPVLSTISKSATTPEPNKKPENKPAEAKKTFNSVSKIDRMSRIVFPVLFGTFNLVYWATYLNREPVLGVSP
Sequence of α2β2 GABAA receptors (P63138 25-474 limits assumed): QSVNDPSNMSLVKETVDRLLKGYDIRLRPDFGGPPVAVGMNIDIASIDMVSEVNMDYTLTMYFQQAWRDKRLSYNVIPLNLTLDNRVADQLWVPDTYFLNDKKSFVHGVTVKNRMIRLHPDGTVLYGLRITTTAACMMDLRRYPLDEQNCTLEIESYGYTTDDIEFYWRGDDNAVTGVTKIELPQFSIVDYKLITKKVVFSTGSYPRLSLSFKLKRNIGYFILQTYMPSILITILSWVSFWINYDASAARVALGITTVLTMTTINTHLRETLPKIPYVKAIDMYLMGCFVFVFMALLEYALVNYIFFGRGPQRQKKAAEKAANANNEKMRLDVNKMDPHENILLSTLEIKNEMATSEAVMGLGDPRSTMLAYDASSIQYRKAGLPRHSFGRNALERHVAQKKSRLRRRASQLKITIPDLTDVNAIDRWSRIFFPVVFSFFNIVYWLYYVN
Sequence of α5β2 GABAA receptors (P19969 26-464): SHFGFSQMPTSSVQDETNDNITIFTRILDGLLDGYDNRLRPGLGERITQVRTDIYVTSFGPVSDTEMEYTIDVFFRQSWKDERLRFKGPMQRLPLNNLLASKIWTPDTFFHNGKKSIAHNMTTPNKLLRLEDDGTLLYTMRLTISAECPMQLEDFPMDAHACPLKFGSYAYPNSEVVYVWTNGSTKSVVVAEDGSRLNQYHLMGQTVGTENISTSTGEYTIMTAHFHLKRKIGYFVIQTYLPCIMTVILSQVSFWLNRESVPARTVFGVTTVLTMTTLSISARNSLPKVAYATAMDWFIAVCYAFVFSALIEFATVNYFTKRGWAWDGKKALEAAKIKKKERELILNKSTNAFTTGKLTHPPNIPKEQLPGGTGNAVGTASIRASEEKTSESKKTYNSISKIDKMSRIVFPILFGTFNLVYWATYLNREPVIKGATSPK
Sequence of α5β2 GABAA receptors (P63138 25-474 limits assumed): as the sequence (P63138 25-474 limits assumed) above
T1 sequence (P20236 29-493): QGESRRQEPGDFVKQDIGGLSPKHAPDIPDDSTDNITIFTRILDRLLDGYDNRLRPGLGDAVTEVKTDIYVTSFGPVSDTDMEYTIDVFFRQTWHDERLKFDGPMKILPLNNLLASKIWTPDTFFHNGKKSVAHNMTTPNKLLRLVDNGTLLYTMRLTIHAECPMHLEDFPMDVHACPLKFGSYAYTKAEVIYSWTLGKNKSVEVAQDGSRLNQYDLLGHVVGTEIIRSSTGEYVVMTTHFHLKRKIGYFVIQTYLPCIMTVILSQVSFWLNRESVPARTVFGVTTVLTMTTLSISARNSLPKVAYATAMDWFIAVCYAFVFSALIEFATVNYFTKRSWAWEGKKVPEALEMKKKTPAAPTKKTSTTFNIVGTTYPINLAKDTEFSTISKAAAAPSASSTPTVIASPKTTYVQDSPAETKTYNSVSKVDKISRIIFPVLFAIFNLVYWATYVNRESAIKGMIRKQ
T1 sequence (P63138 25-474 limits assumed): as the sequence (P63138 25-474 limits assumed) above
Sequence of TRPV1 channels (O35433 whole entry, the tested form may be a part): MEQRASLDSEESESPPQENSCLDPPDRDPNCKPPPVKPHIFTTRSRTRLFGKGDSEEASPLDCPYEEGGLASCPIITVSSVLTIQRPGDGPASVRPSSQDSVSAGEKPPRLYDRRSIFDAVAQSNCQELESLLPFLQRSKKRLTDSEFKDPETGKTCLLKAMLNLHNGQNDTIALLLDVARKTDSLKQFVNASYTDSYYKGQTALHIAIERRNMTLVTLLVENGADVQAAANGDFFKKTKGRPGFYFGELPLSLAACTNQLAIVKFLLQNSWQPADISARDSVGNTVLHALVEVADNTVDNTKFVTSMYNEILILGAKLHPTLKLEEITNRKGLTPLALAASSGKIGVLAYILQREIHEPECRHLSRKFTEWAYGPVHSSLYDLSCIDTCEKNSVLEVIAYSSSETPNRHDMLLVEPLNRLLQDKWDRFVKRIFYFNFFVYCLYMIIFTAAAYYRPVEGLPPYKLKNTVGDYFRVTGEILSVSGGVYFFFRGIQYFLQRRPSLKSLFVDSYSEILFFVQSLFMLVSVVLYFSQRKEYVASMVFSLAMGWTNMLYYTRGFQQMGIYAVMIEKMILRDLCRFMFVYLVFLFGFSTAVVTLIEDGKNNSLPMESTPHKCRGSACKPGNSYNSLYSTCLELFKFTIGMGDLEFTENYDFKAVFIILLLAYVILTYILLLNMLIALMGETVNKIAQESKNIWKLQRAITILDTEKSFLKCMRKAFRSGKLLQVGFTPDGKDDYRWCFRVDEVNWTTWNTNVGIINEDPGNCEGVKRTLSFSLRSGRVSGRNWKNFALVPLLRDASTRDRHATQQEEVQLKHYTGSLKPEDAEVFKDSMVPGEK
Sequence of α1β1 GABAA receptors (P62813 28-455): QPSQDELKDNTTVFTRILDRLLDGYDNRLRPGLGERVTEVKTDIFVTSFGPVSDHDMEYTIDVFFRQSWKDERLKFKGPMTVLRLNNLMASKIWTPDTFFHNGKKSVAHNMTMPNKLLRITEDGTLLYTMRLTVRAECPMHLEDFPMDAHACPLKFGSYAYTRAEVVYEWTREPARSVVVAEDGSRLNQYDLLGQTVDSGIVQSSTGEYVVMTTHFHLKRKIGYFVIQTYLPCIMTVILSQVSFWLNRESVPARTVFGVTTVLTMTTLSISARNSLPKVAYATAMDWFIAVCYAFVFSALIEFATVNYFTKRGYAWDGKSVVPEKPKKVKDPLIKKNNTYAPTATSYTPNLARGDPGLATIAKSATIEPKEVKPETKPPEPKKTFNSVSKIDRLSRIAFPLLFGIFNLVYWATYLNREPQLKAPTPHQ
Sequence of α1β1 GABAA receptors (P15431 26-474): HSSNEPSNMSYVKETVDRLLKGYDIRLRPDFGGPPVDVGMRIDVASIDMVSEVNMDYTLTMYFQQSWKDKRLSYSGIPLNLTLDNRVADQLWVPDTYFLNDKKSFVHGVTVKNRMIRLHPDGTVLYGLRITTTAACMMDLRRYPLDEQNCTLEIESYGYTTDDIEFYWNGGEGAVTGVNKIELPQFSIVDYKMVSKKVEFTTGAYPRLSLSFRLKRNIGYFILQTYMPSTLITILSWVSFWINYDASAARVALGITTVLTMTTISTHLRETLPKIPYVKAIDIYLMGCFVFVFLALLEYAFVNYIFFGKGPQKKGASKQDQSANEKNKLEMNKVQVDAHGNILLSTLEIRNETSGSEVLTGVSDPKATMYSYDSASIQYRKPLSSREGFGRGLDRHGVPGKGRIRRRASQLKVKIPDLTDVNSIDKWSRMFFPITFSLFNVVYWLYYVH
Sequence of α1β3 GABAA receptors (P62813 28-455): as the sequence (P62813 28-455) above
Sequence of α1β3 GABAA receptors (P63079 26-473): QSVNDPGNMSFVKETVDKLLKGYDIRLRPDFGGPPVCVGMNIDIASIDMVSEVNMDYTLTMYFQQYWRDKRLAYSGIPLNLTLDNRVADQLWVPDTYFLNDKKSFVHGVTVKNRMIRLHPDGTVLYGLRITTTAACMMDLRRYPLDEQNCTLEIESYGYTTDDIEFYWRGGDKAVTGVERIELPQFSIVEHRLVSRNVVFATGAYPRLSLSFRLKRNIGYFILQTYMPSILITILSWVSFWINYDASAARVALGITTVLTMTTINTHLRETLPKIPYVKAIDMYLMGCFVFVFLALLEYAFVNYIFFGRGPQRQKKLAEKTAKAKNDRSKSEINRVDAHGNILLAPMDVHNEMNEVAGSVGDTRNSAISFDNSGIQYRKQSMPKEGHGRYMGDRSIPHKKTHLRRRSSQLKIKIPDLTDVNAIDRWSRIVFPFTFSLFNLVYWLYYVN
Sequence of α1β2 GABAA receptors (P62813 28-455): as the sequence (P62813 28-455) above
Sequence of α1β2 GABAA receptors (P63138 25-474 limits assumed): as the sequence (P63138 25-474 limits assumed) above
Sequence of α1β2γ2S GABAA receptors (P62813 28-455): as the sequence (P62813 28-455) above
Sequence of α1β2γ2S GABAA receptors (P63138 25-474 limits assumed): as the sequence (P63138 25-474 limits assumed) above
Sequence of α1β2γ2S GABAA receptors (P18508 39-466 partner): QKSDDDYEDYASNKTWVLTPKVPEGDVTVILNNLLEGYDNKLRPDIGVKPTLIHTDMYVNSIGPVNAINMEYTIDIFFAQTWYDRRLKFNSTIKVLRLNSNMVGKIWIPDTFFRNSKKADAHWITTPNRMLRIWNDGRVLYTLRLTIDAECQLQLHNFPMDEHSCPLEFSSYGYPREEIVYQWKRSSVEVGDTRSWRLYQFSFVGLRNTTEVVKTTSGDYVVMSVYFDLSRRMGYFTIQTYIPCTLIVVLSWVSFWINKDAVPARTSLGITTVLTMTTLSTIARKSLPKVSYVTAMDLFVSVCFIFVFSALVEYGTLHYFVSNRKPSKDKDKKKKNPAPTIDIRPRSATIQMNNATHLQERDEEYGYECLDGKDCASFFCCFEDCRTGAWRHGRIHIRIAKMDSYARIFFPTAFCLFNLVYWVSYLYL

With O=C(/C=C/C=C/c1ccc2c(c1)OCO2)N1CCCCC1 [Piperine, 1-piperoylpiperidine] the EC50 (α3β2 GABAA receptors [1]) was 59.6 ± 12.3 µM, the Emax (α3β2 GABAA receptors [1]; [7]) was 375 ± 51% and the “Hill coefficient (nH)” value (α3β2 GABAA receptors [1]; α3β2, GABA EC3–7) was 1.4 ± 0.2. The EC50 (α5β2 GABAA receptors) was 47.5 ± 17.9 µM, the Emax (α5β2 GABAA receptors; [7]) was 136 ± 22% and the “Hill coefficient (nH)” value (α5β2 GABAA receptors; α5β2, GABA EC3–7) was 1.7 ± 0.4. For the same compound, the EC50 (α2β2 GABAA receptors) was 42.8 ± 17.6 µM, the Emax (α2β2 GABAA receptors; [7]) was 248 ± 48% and the “Hill coefficient (nH)” value (α2β2 GABAA receptors; α2β2, GABA EC3–7) was 1.9 ± 0.5. The “IGABA,max in the presence of compound” value (α3β2 GABAA receptors [2]) was 123 ± 3%, the EC50 (α1β2 GABAA receptors) was 50 ± 7.9 µM and the Emax (α1β2 GABAA receptors; [7]) was 271 ± 36%. The “Hill coefficient (nH)” value (α1β2 GABAA receptors; α1β2, GABA EC3–7) was 1.5 ± 0.3, the EC50 (α1β2γ2S GABAA receptors) was 52.4 ± 9.4 µM and the “IGABA,max” value (α1β2γ2S GABAA receptors) was 302 ± 27%. For the same compound, the “Seizure threshold (PTZ dose)” value (C57BL/6N mice [3]; 3 mg/kg bodyweight i.p.) was 46.2 ± 5.4 mg/kg bodyweight PTZ, the “Seizure threshold (PTZ dose)” value (C57BL/6N mice [3]; 30 mg/kg bodyweight i.p.) was 30.3 ± 3.4 mg/kg bodyweight PTZ and the “Effect on seizure threshold” value (C57BL/6N mice [3]; doses below 3 mg/kg bodyweight i.p.) was “did not affect seizure threshold”. For the same compound, the “Vasodilatory effects during PTZ tail-vein infusion” value (C57BL/6N mice [3]; doses of 10–30 mg/kg, data not shown) was “observed vasodilatory effects”, the EC50 (α1β1 GABAA receptors) was 57.6 ± 4.2 µM and the Emax (α1β1 GABAA receptors; [7]) was 171 ± 22%. For the same compound, the “Hill coefficient (nH)” value (α1β1 GABAA receptors; α1β1, GABA EC3–7) was 1.4 ± 0.2, the “Total distance travelled (OF)” value (C57BL/6N mice [4]; 30 mg/kg bodyweight i.p., 30 min before test, 10 min test, control 39.3 ± 1.9 m) was 21.0 ± 3.7 m and the “Reduction of ambulation compared to control (OF)” value (C57BL/6N mice [4]; 30 mg/kg i.p.) was “approximately 50%”. For the same compound, the “Doses with significant reduction of ambulation (OF)” value (C57BL/6N mice [4]; i.p., 30 min before test) was no less than 3 mg/kg bodyweight, the “Time spent in the open arms (OA) in % of total time (EPM)” value (shortened to “Time spent in the open arms (OA) in %”) (C57BL/6N mice [5]; 0.1 mg/kg bodyweight i.p., vs saline-treated control) was “did not significantly differ” and the “Time spent in the open arms (OA) in %” value (C57BL/6N mice [5]; 0.3 mg/kg bodyweight i.p., 30 min before test, control 28.6 ± 2.1%) was 43.0 ± 4.2%. The “Effect on ambulation (EPM total distance)” value (C57BL/6N mice [5]; 1 mg/kg bodyweight i.p.) was “significantly reduced ambulation”, the “Time spent in the open arms (OA) in %” value (C57BL/6N mice [5]; 1 mg/kg bodyweight i.p., 30 min before test, control 28.6 ± 2.1%) was 45.7 ± 6.3% and the “Number of closed arm (CA) entries (EPM)” value (C57BL/6N mice [5]; doses ≥0.3 mg/kg bodyweight i.p.) was “dropped significantly”. The EC50 (TRPV1 channels) was 33.3 ± 0.1 µM, the “Hill coefficient of TRPV1 activation” value (TRPV1 channels; 3–300 μM) was 4.1 ± 0.1 and the “Activation of TRPV1 receptors (inward currents)” value (TRPV1 channels; oocytes expressing TRPV1, up to 300 μM) was “induced marked inward currents”. For the same compound, the Body temperature (C57BL/6N mice [6]; 10 mg/kg bodyweight i.p.) was 34.86 ± 0.29 °C, the Body temperature (C57BL/6N mice [6]; 30 mg/kg bodyweight i.p.) was 30.37 ± 0.84 °C and the “Activation of GABAA receptors in the absence of GABA” value (GABAA receptors) was “Neither piperine nor SCT-66 (up to 300 μM) activated GABAA receptors”. The EC50 (α1β3 GABAA receptors) was 48.3 ± 7.3 µM, the Emax (α1β3 GABAA receptors; [7]) was 332 ± 64% and the “Hill coefficient (nH)” value (α1β3 GABAA receptors; α1β3, GABA EC3–7) was 1.5 ± 0.3.
